Bioassay records: PubChem BioAssay, several laboratories
PP5 primary: inhibitors of human protein phosphatase 5 (PP5); inhibition, % at 6.7 µM; purified PP5c, OMFP substrate fluorescence; hit rate 0.18% among 320,000;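 active = inhibition above the campaign's mean inhibition across all tested compounds plus 3 SD, cut at about 9.5% in these data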
Target sequence (P53041 whole entry, looked up): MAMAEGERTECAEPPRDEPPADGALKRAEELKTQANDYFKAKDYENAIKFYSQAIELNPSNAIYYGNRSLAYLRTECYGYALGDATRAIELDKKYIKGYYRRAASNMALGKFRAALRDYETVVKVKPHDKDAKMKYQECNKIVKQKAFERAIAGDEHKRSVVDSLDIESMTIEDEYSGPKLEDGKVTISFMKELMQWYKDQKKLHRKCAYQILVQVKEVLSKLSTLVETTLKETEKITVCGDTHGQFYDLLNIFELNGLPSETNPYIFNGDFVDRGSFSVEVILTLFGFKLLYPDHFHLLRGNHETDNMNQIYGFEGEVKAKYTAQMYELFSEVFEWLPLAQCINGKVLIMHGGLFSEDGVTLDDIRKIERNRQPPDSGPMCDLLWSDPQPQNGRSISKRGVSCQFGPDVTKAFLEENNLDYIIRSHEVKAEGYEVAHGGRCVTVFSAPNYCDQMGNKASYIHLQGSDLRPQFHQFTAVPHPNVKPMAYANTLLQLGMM
NadD inh: blocks S. aureus nicotinate mononucleotide adenylyltransferase. hit rate 0.78% among 360,000. purified NadD enzyme, colorimetric absorbance read-out. AID 602399. inhibition, % at 20 µM; in the data active = inhibition above about 26%
Myeloid diff 2: myeloid differentiation induction; ER-HoxA9 myeloid progenitors, lysozyme-GFP differentiation, flow cytometry; calls only at 10 µM; hit rate 1% among 360,000; AID 624256;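 active = normalized GFP-positive differentiation at or above the plate's own cutoff, the solvent-only control mean plus 3 SD; inconclusive = no clear call, values can overlap the other calls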;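 note: cells exposed to compound for four days before flow analysis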
HCV core dimer: blocks dimerization of HCV core protein | TR-FRET GST/Flag-core106 dimerization, 1536-well | hit rate 0.33% among 300,000 | AID 1899 | inhibition, % at 5 µM;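 active = inhibition above the mean of all tested compounds plus 3 SD, set per screening campaign, cut at about 45% in these data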
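Assay system – GST-tagged and Flag-tagged HCV core protein residues 1-106 · Quantity – core106 proteins, GST 13.5 nM and Flag 17 nM · Benchmarks – unlabelled core106 and no-GST-core106 wells · Read-out basis – percent inhibition of core106 dimerization signal · Detection – time-resolved FRET, ex 340 nm, em 617 and 671 nm · Schedule – 4 h at 22.5 °C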
PP1 counter: PP1-alpha (human) inhibition in PP5 counter-screen | inhibition, % at 6.7 µM | purified PP1alpha, OMFP fluorescence | P62136 | AID 2235 | hit rate 0.9% among 320,000;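 active = inhibition above the mean inhibition of all tested compounds plus 3 SD, computed separately for each screening campaign, cut at about 15% in these data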
Fh CTSL1 inh: counter-screen for PFM18AAP inhibitors: inhibitors of F. hepatica cathepsin L1; hit rate 0.49% among 300,000; recombinant F. hepatica cathepsin L1, Z-Leu-Arg-MCA fluorescence; inhibition, % at 5.96 µM;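 active = inhibition above the mean of all tested compounds plus 3 SD, set per screening campaign, cut at about 17% in these data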
A number is an active result. Sampled rows, rich in hits. Any-hit rate of the full collection: about 3.1%.

Screening CC(NC(=O)COC(=O)c1ccc([N+](=O)[O-])s1)c1ccccc1 (centres undefined) returned PP5 primary inactive, NadD inh inactive, Myeloid diff 2 inactive, HCV core dimer inactive, PP1 counter inactive and Fh CTSL1 inh 33.
O=C(NC(=S)Nc1ccccc1N1CCCCC1)c1ccc(-c2cccc([N+](=O)[O-])c2)o1 was read as PP5 primary inactive, NadD inh inactive, Myeloid diff 2 inactive, HCV core dimer inactive, PP1 counter inactive and Fh CTSL1 inh inactive.
O=C(NCCN1CCOCC1)c1cc2sccc2n1Cc1ccc(Cl)cc1 was read as PP5 primary inactive, NadD inh inactive, Myeloid diff 2 active, HCV core dimer inactive, PP1 counter inactive and Fh CTSL1 inh inactive.
Screening CCOc1ccc(NC(=O)CSc2nnc(C)n2CC)cc1 returned PP5 primary inactive, NadD inh inactive, Myeloid diff 2 inactive, HCV core dimer inactive, PP1 counter inactive and Fh CTSL1 inh inactive.
`CCc1ccccc1NC(=O)CSc1nnc([C@@H](N)Cc2ccccc2)o1` gave PP5 primary inactive, NadD inh inactive, Myeloid diff 2 inactive, HCV core dimer inactive, PP1 counter inactive and Fh CTSL1 inh 68.
`CCN(CC)C(=O)C1CCN(S(=O)(=O)c2c(C)noc2/C=C/c2cccc(C)c2)CC1` gave PP5 primary inactive, NadD inh inactive, Myeloid diff 2 active, HCV core dimer inactive, PP1 counter inactive and Fh CTSL1 inh inactive.
`CCCn1nc(C(=O)Nc2nc(-c3ccccn3)cs2)c2ccccc2c1=O` gave PP5 primary inactive, NadD inh inactive, Myeloid diff 2 active and PP1 counter inactive.
`Cc1c(C(=O)NCc2ccccc2C(F)(F)F)sc(=O)n1Cc1ccc2ccccc2c1` gave NadD inh inactive and Myeloid diff 2 inactive.
`CCN(CC)CC(=O)NN=C(c1ccccc1)c1ccccc1` gave PP5 primary inactive, NadD inh inactive, Myeloid diff 2 inactive, HCV core dimer inactive, PP1 counter inactive and Fh CTSL1 inh inactive.
`N#C/C(=C/C1=C(N2CCOCC2)C(=C/c2ccccc2)/CC1)C(=O)Nc1ccccc1F` gave NadD inh inactive and Myeloid diff 2 active.
CCOc1ccccc1-c1c2cc(O)c(=O)cc-2oc2cc(O)c(O)cc12 was read as NadD inh inactive and Myeloid diff 2 inactive.
COc1ccc(OCC(=O)Nc2c3c(nn2C(C)(C)C)CS(=O)(=O)C3)cc1 was read as PP5 primary inactive, NadD inh inactive, Myeloid diff 2 active, HCV core dimer inactive, PP1 counter inactive and Fh CTSL1 inh inactive.
CC1(c2ccccc2)NC(=O)N(CC(=O)Nc2ccccc2N2CCCC2)C1=O (centres undefined) was read as PP5 primary inactive, NadD inh inactive, Myeloid diff 2 inactive, HCV core dimer inactive, PP1 counter inactive and Fh CTSL1 inh 18.4.
Clc1ccccc1OCCCCN1CCCCC1 was read as PP5 primary inactive, NadD inh inactive, Myeloid diff 2 inactive, HCV core dimer inactive, PP1 counter inactive and Fh CTSL1 inh inactive.
Cc1cc(C(=O)CSc2nn3c(=O)c(C(C)(C)C)nnc3s2)c(C)n1-c1ccc(F)cc1 was read as PP5 primary inactive, NadD inh inactive, Myeloid diff 2 inactive, HCV core dimer 49, PP1 counter inactive and Fh CTSL1 inh inactive.
Screening CN(C)CCCNCCCNC(=O)c1ccncc1 returned PP5 primary inactive, NadD inh inactive, Myeloid diff 2 active, HCV core dimer inactive, PP1 counter inactive and Fh CTSL1 inh inactive.
Screening CCCc1nnc(NC(=O)c2cc3ccccc3o2)s1 returned PP5 primary inactive, NadD inh inactive, Myeloid diff 2 active, HCV core dimer inactive, PP1 counter inactive and Fh CTSL1 inh inactive.
For CC1CCC(NC(=O)c2cccn2C)CC1 (centres undefined) the results were NadD inh inactive and Myeloid diff 2 inactive.
Screening CC(C)N(C(=O)CSc1nn2c(=O)c(C(C)(C)C)nnc2s1)c1ccccc1 returned PP5 primary inactive, NadD inh inactive, Myeloid diff 2 inactive, HCV core dimer inactive, PP1 counter inactive and Fh CTSL1 inh inactive.
Screening O=C(CNC(=O)c1cccc(F)c1)OCC(=O)N1CCCc2ccccc21 returned PP5 primary inactive, NadD inh inactive, Myeloid diff 2 inactive, HCV core dimer inactive, PP1 counter inactive and Fh CTSL1 inh 20.
For Cc1ccc(C2CC(c3cccs3)=NN2C(=O)CSc2nc(=O)n3cc(C)ccc3n2)cc1 (centres undefined) the results were PP5 primary inactive, NadD inh inactive, Myeloid diff 2 active, HCV core dimer inactive, PP1 counter inactive and Fh CTSL1 inh inactive.
`COc1ccccc1C(=O)NC(=S)/C=C1/N(C)c2ccccc2C1(C)C` gave PP5 primary inactive, NadD inh inactive, Myeloid diff 2 inconclusive, HCV core dimer inactive, PP1 counter inactive and Fh CTSL1 inh 19.
For CCCc1c(C(=O)N/N=C(\C)c2ccc(CC(C)C)cc2)nnn1-c1nonc1N the results were NadD inh inactive and Myeloid diff 2 inactive.
CCc1c(C)nc(SCC(=O)NNC(=O)c2ccco2)[nH]c1=O was read as PP5 primary inactive, NadD inh inactive, Myeloid diff 2 active, HCV core dimer inactive, PP1 counter inactive and Fh CTSL1 inh inactive.
Screening COc1ccc(NC(=O)c2ccc(N3C(=O)C4CC=C(Cl)CC4C3=O)cc2)cc1 (centres undefined) returned PP5 primary inactive, NadD inh inactive, Myeloid diff 2 inactive, HCV core dimer inactive, PP1 counter inactive and Fh CTSL1 inh inactive.
Screening CC(CO)NS(=O)(=O)c1cccc(Cl)c1F (centres undefined) returned NadD inh inactive and Myeloid diff 2 inactive.
For CC(C)(C)NC(=O)COC(=O)c1c2c(nc3ccccc13)CCC2 the results were PP5 primary inactive, NadD inh inactive, Myeloid diff 2 inactive, HCV core dimer 53, PP1 counter inactive and Fh CTSL1 inh inactive.
`C[C@H]1CN([C@@H](C)CO)S(=O)(=O)c2ccc(Br)cc2O[C@H]1CN(C)C(=O)c1cccc(F)c1` gave NadD inh inactive and Myeloid diff 2 inactive.
Screening Cc1ccc(-n2ccnc(SCC(=O)NC3CCCCC3)c2=O)cc1F returned PP5 primary inactive, NadD inh inactive, Myeloid diff 2 inactive, HCV core dimer inactive, PP1 counter inactive and Fh CTSL1 inh 25.
For Cc1ccc(-c2csc3ncnc(OCC(=O)NC(=O)NCc4ccco4)c23)cc1 the results were PP5 primary inactive, NadD inh inactive, Myeloid diff 2 inactive, HCV core dimer 49, PP1 counter inactive and Fh CTSL1 inh inactive.
Screening CCCNC(=O)C1(C)CCCN(C(=O)Cc2cccc(OC)c2)C1 (centres undefined) returned NadD inh inactive and Myeloid diff 2 inactive.
Screening O=C(NCCCN1CCCC1=O)c1ccc(Cl)c(S(=O)(=O)N2CCCCC2)c1 returned PP5 primary inactive, NadD inh inactive, Myeloid diff 2 inactive and PP1 counter inactive.
